*1 amine or outer side, *2 acyl side, *3 side chain or, on linkers, in order; H or OH if unused. Where a SMILES comes first, the peptide text is derived from it. Bridges are numbered along the chain shown (N, C = ends). X1 = CC(C)(CC(=O)[*:1])S[*:2]
How the values were obtained:
[1] = tested on: Rattus norvegicus; assay: Antivasopressor activity in iv dosed phenoxybenzamine treated rat assessed as inhibition of arginine-vasopressin-induced effect; type: functional, organism-based; settings: read-out: pA2 (converted)
Summary of the method: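 Rats pretreated with phenoxybenzamine and anaesthetised with urethane; pressor response to arginine-vasopressin recorded with and without intravenous analogue. pA2 derived by the Schild method, one pA2 calculated per assay group, reported as mean ± SE across groups, number of assays stated.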

[2] = tested on: Rattus norvegicus; assay: Antidiuretic activity in iv dosed rat; type: functional, Urine
Summary of the method: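 Rats under ethanol anesthesia, analogue given intravenously; antidiuretic response measured by previously described method.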

[3] = tested on: Rattus norvegicus; assay: Vasopressor activity in iv dosed phenoxybenzamine treated rat; type: functional
Summary of the method: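 Rats pretreated with phenoxybenzamine, under urethane anesthesia, analogue given intravenously; vasopressor (blood pressure) response measured, antagonism expressed as pA2 by Schild method, pA2 calculated per assay group and reported as mean ± SE with number of assays.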

Compound	Kb [1]	Activity [2]	Activity [3]
COc1ccc(C[C@@H]2NC(=O)CC(C)(C)SSC[C@@H](C(=O)N3CCC[C@H]3C(=O)N[C@@H](CCCN=C(N)N)C(=O)NCC(N)=O)NC(=O)[C@H](CC(N)=O)NC(=O)[C@H](CCC(N)=O)NC(=O)[C@H](Cc3ccccc3)NC2=O)cc1 (Y(Me)FQNCPRG-NH2; linker N-5 via X1)	11 nM	3.5 U/mg	
N=C(N)NCCC[C@@H](NC(=O)[C@@H]1CCCN1C(=O)[C@@H]1CSSCCC(=O)N[C@@H](Cc2ccc(O)cc2)C(=O)N[C@@H](Cc2ccccc2)C(=O)N[C@@H](CCC(N)=O)C(=O)N[C@@H](CC(N)=O)C(=O)N1)C(=O)NCC(N)=O [DESMOPRESSIN]			346 U/mg
CC[C@H](C)[C@@H]1NC(=O)[C@H](Cc2ccc(OC)cc2)NC(=O)[C@@H](N)CSSC[C@@H](C(=O)N2CCC[C@H]2C(=O)N[C@@H](CC(C)C)C(=O)NCC(N)=O)NC(=O)[C@H](CC(N)=O)NC(=O)[C@H](CCC(N)=O)NC1=O		0.01 U/mg	
COc1ccc(C[C@@H]2NC(=O)[C@@H](N)CSSC[C@@H](C(=O)N3CCC[C@H]3C(=O)N[C@@H](CCCNC(=N)N)C(=O)NCC(N)=O)NC(=O)[C@H](CC(N)=O)NC(=O)[C@H](CCC(N)=O)NC(=O)[C@H](Cc3ccccc3)NC2=O)cc1		386 U/mg	9.7 U/mg
COc1ccc(C[C@@H]2NC(=O)[C@@H](N)CSSC[C@@H](C(=O)N3CCC[C@H]3C(=O)N[C@@H](CCCCN)C(=O)NCC(N)=O)NC(=O)[C@H](CC(N)=O)NC(=O)[C@H](CCC(N)=O)NC(=O)[C@H](Cc3ccccc3)NC2=O)cc1		79 U/mg	2.4 U/mg
NCCCC[C@H](NC(=O)[C@@H]1CCCN1C(=O)[C@@H]1CSSC[C@H](N)C(=O)N[C@@H](Cc2ccc(O)cc2)C(=O)N[C@@H](Cc2ccccc2)C(=O)N[C@@H](CCC(N)=O)C(=O)N[C@@H](CC(N)=O)C(=O)N1)C(=O)NCC(N)=O [LYPRESSIN]		212 U/mg	285 U/mg
CC[C@H](C)[C@@H]1NC(=O)[C@H](Cc2ccc(O)cc2)NC(=O)CCSSC[C@@H](C(=O)N2CCC[C@H]2C(=O)N[C@@H](CC(C)C)C(=O)NCC(N)=O)NC(=O)[C@H](CC(N)=O)NC(=O)[C@H](CCC(N)=O)NC1=O [DEMOXYTOCIN]		19 U/mg	1.44 U/mg
N=C(N)NCCC[C@H](NC(=O)[C@@H]1CCCN1C(=O)[C@@H]1CSSC[C@H](N)C(=O)N[C@@H](Cc2ccc(O)cc2)C(=O)N[C@@H](Cc2ccccc2)C(=O)N[C@@H](CCC(N)=O)C(=O)N[C@@H](CC(N)=O)C(=O)N1)C(=O)NCC(N)=O [VASOPRESSIN]		323 U/mg	
CC1(C)CC(=O)N[C@@H](Cc2ccc(O)cc2)C(=O)N[C@@H](Cc2ccccc2)C(=O)N[C@@H](CCC(N)=O)C(=O)N[C@@H](CC(N)=O)C(=O)N[C@H](C(=O)N2CCC[C@H]2C(=O)N[C@@H](CCCNC(=N)N)C(=O)NCC(N)=O)CSS1 (YFQNCPRG-NH2; linker N-5 via X1)		42 U/mg	
CC[C@H](C)[C@@H]1NC(=O)[C@H](Cc2ccc(O)cc2)NC(=O)[C@@H](N)CSSC[C@@H](C(=O)N2CCC[C@H]2C(=O)N[C@@H](CC(C)C)C(=O)NCC(N)=O)NC(=O)[C@H](CC(N)=O)NC(=O)[C@H](CCC(N)=O)NC1=O [OXYTOCIN]		4 U/mg	

Reference: ChEMBL document CHEMBL3272107, “Design of potent antagonists of the vasopressor response to arginine-vasopressin” (J Med Chem, 1978)
